Molecules are shown by their SMILES. pIC50: −log10 of the molar value. Active and inactive are the calls of the source.

In data set [1] the test system is Rattus norvegicus. The data set is described as follows: Reversal of complete freund's adjuvant-induced thermal hypersensitivity in po dosed Sprague-Dawley rat measured at 100 mins. It is filed as functional. The method, boiled down:
(§1)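 Male Sprague−Dawley rats (195−350 g), intraplantar CFA (100 μL, 1:1 CFA:saline) with testing 24 h later, or carrageenan-λ (200 μL, 10 mg/mL) with testing 3 h later. Radiant heat withdrawal latency, 10−15 s baseline, 20 s cutoff; rats with ≥25% latency drop kept. Oral dosing at 2.5 mL/kg. Percent reversal = (treatment − post)/(pre − post) × 100, scored blind.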

Data set [2] relates to Rattus norvegicus. The experiment in a line: Reversal of complete freund's adjuvant-induced thermal hypersensitivity in po dosed Sprague-Dawley rat assessed as plasma concentration required to reach ED50 measured at 100 mins. It is filed as functional. A digest of the protocol:
(§2)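 Rats dosed orally 100 min before radiant-heat testing. For CFA, plasma taken right after behavioural testing; for carrageenan, taken from a separate group dosed identically. Blood collected on lithium heparin and centrifuged, plasma stored at −80 °C. Plasma levels matching ED50 and ED80 (EC50/EC80) computed from the dose−response data.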

Data set [3] deals with Rattus norvegicus. The experiment in a line: Reversal of complete freund's adjuvant-induced thermal hypersensitivity in po dosed Sprague-Dawley rat assessed as plasma concentration required to reach ED80 measured at 100 mins. Format: functional. The method, boiled down:
as §2

Data set [4] concerns the target T1, Transient receptor potential cation channel subfamily V member 1 (Homo sapiens, UniProt Q8NER1). The data set is described as follows: Antagonist activity at recombinant human TRPV1 expressed in HEK293 cells assessed as inhibition of capsaicin-induced Ca2+ influx at 1 uM preincubated for 5 mins followed by capsaicin challenge relative to control. Format: cell-based. A digest of the protocol:
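HEK293 cells stably expressing human TRPV1, loaded with Calcium 3 dye 35 min at 37 °C, then 25 min at room temperature. Compound added and Ca²⁺ read 5 min (FLIPR or FDSS) before capsaicin at ~EC80 (typically 0.020−0.030 μM final). Response normalised to 90 or 100 μM capsaicin (100%) and 0.6 pM (0%).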

Data set [5] concerns Liver microsome. The data set is described as follows: (§3) Metabolic stability in rat liver microsomes assessed as compound remaining after 10 mins. Format: ADME. The note with it: microsomes, 10 min. A digest of the protocol: (§4)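 Compound incubated 10 min with liver microsomes of the stated species; amount of parent remaining reported as percent.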
Background: Liver microsomes are vesicles of endoplasmic reticulum, rich in cytochrome P450 enzymes.

Data set [6] deals with Liver microsome. The experiment in a line: (§5) Metabolic stability in human liver microsomes assessed as compound remaining after 10 mins. Format: ADME. The note with it: microsomes, 10 min. A digest of the protocol: as §4
Data set [7] in a line: as §3. The note with it: liver microsomes, read-out: Stability. Format: ADME. The method, boiled down:
as §4

Data set [8] is described as follows: as §5. It is filed as ADME. The note with it: liver microsomes, read-out: Stability. A digest of the protocol:
as §4

The species named for data set [9] is Rattus norvegicus. The data set is described as follows: Drug level in rat treated with (trans)-1-(2-{2-[2-(4-Trifluoromethyl-phenyl)-vinyl]-1H-benzoimidazol-5-yl}-phenyl)-ethanol. Format: ADME, organism-based. The settings on record: in vivo.
Data set [10] has as its target T1, Transient receptor potential cation channel subfamily V member 1. The experiment in a line: Antagonist activity at recombinant human TRPV1 expressed in HEK293 cells assessed as inhibition of capsaicin-induced Ca2+ influx preincubated for 5 mins followed by capsaicin challenge. It is filed as cell-based.
The test system of data set [11] is Rattus norvegicus. The experiment in a line: Reversal of complete freund's adjuvant-induced thermal hypersensitivity in po dosed Sprague-Dawley rat measured after 30 to 180 mins. Format: functional, organism-based. The method, boiled down: as §1
Data set [12] deals with Rattus norvegicus. The experiment in a line: Reversal of complete freund's adjuvant-induced thermal hypersensitivity in Sprague-Dawley rat at 10 mg/kg, po measured after 30 to 180 mins. It is filed as functional, organism-based. Details: dose 10 mg/kg.
A short description of data set [13]: Oral bioavailability in rat at 10 mg/kg. The settings on record: in vivo. Format: ADME, organism-based. A digest of the protocol:
(§6)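 Oral dosing at 10 mg/kg as a solution of the sodium salt in 20% HPβCD, n = 4 animals per group.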

Data set [14] is filed under the species Rattus norvegicus. The experiment in a line: Drug metabolism in rat assessed as formation of (trans)-1-(2-{2-[2-(4-Trifluoromethyl-phenyl)-vinyl]-1H-benzoimidazol-5-yl}-phenyl)-ethanone. The note with it: in vivo. It is filed as ADME, organism-based.
Data set [15] in a line: Clearance in rat at 2 mg/kg, iv. Format: ADME, organism-based. Also noted: dose 2 mg/kg, route intravenous. The settings on record: in vivo. A digest of the protocol: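 Intravenous dosing at 2 mg/kg as a solution of the sodium salt in 20% HPβCD, n = 4 animals per group.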
The nature of data set [16]: Half life in rat at 10 mg/kg, po. The settings on record: in vivo. Also noted: dose 10 mg/kg, route oral. Format: ADME, organism-based. The method, boiled down: as §6
The test system of data set [17] is Rattus norvegicus. The data set is described as follows: Reversal of complete freund's adjuvant-induced thermal hypersensitivity in po dosed Sprague-Dawley rat after 60 mins. It is filed as functional. A digest of the protocol: as §1
For data set [18], the system named is Rattus norvegicus. The experiment in a line: Reversal of complete freund's adjuvant-induced thermal hypersensitivity in po dosed Sprague-Dawley rat measured at 30 mins. Format: functional. A digest of the protocol: as §1
Data set [19] concerns Rattus norvegicus. The experiment in a line: Reversal of complete freund's adjuvant-induced thermal hypersensitivity in po dosed Sprague-Dawley rat measured at 3 hrs. It is filed as functional. The method, boiled down:
as §1

Data set [20] has as its system Rattus norvegicus. The experiment in a line: Reversal of complete freund's adjuvant-induced thermal hypersensitivity in Sprague-Dawley rat at 30 mg/kg, po measured after 30 to 180 mins. It is filed as functional, organism-based. Details: dose 30 mg/kg.

T1 sequence (Q8NER1 whole entry): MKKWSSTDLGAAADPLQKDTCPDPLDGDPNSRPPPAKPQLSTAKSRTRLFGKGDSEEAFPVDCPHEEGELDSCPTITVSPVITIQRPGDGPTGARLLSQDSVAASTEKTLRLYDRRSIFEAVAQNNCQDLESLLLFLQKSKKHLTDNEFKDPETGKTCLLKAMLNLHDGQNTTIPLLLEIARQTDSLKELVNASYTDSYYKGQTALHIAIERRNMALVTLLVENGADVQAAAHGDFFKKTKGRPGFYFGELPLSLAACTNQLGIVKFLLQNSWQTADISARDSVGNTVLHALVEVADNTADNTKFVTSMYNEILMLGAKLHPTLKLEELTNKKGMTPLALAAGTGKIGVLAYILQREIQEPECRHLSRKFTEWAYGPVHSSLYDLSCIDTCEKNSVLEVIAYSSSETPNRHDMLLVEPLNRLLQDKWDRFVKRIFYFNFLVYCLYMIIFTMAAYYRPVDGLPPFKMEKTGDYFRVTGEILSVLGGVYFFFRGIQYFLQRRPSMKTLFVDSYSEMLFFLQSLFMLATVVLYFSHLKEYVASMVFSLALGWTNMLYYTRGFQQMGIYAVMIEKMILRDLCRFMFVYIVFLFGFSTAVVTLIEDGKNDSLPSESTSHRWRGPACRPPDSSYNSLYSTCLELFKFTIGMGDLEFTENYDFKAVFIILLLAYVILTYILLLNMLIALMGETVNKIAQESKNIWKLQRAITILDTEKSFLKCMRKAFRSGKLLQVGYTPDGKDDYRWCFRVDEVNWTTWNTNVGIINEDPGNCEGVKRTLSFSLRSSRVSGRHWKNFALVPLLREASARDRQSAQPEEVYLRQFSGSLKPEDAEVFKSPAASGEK

Usually ED50 stands for the midpoint of the dose-response relation. `NS(=O)(=O)c1ccccc1-c1ccc2[nH]c(/C=C/c3ccc(C(F)(F)F)cc3)nc2c1`: in data set [1], the ED50 is 2.6 mg/kg and the ED80 was determined as 10.3 mg/kg. In addition, the Activity in [2] turned out to be 1757 ng/mL. For the same molecule, the Activity in data set [3] amounted to 62788 ng/mL.
The inhibition is the drop in the measured response relative to a control, in per cent. With `CC(C)(C)c1ccc(CCCc2nc3cc(-c4ccccc4O)ccc3[nH]2)cc1`, the inhibition in data set [4] was determined as 6%.
Regarding `NS(=O)(=O)c1ccccc1-c1ccc2[nH]c(CCc3ccc(C(F)(F)F)cc3)nc2c1`, the Stability entry in data set [5] and in data set [6] was “Unstable” each time.
For `CC(C)(C)c1ccc(/C=C/c2nc3cc(-c4ccccc4NS(C)(=O)=O)ccc3[nH]2)cc1`, the remaining at 10 min is 29% in data set [7] and 9% in data set [8].
Take `NS(=O)(=O)c1ccccc1-c1ccc2[nH]c(/C=C/c3cccc(OC(F)(F)F)c3)nc2c1`: the Stability entry in data set [5] is “Unstable”.
As for `CC(C)(C)c1ccc(/C=C/c2nc3cc(-c4ccc(C(N)=O)cc4)ccc3[nH]2)cc1`, the inhibition in data set [4] is 10%.
As for `CC(=O)c1ccccc1-c1ccc2[nH]c(/C=C/c3ccc(C(F)(F)F)cc3)nc2c1`, the Drug metabolism entry in [9] was “metabolite_detected”.
Take `NS(=O)(=O)c1ccccc1-c1ccc2[nH]c(/C=C/c3ccc(OC(F)(F)F)cc3)nc2c1`: in data set [5], the Stability entry was “Unstable”.
A word on the pIC50: it is the IC50 on a negative log10 scale, so that one unit is a factor of ten. On to `CC(C)(O)c1ccccc1-c1ccc2[nH]c(/C=C/c3ccc(Cl)cc3)nc2c1`, for which the pIC50 in [10] is 8.24. Besides, the Stability result in [5] and in data set [6] was “Stable” in each case. Also, the result in data set [11] was inactive.
For `CC(=O)Nc1ccc(-c2ccc3[nH]c(/C=C/c4ccc(C(C)(C)C)cc4)nc3c2)cc1`, the inhibition in [4] was found to be 10%.
Take `CS(=O)(=O)Nc1ccccc1-c1ccc2[nH]c(/C=C/c3ccc(OC(F)(F)F)cc3)nc2c1`: in data set [10], the pIC50 was 7.77. The Stability result in data set [5] is “Stable”. The outcome in data set [12] was inactive.
As usually defined, the bioavailability is dose-corrected exposure relative to a reference, in per cent. High values mean good availability, low ones poor availability. On to `CC(O)c1ccccc1-c1ccc2[nH]c(/C=C/c3ccc(C(F)(F)F)cc3)nc2c1` (stereo not given), for which the remaining at 10 min in data set [7] turned out to be 89%; in data set [8] it was 97%. In data set [13], this molecule yielded a bioavailability of 39%. Also, the Drug metabolism result in [14] was “metabolite_detected”.
For orientation: clearance means the volume of plasma or blood freed of the substance per unit of time. Read a low clearance as inefficient removal. As usually defined, the half-life is the time needed for the level to fall by half in the phase considered. On to `CS(=O)(=O)Nc1ccccc1-c1ccc2[nH]c(/C=C/c3ccc(C(F)(F)F)cc3)nc2c1`, for which the pIC50 in data set [10] is 8.00. Also, the remaining at 10 min in [7] worked out at 50%; in data set [8], 85%. Further, the bioavailability in [13] amounted to 65%. This molecule came in with a clearance in data set [15] of 13 mL/min/kg. Moreover, the half-life in [16] is 4 h. In addition, in [17], the Activity result was “Dose-dependent effect”. Besides, the ED50 in data set [17] (Rattus norvegicus, Sprague-Dawley, po, 1 h) came out at 4.3 mg/kg.
As to `CC(C)(O)c1ccccc1-c1ccc2[nH]c(C#Cc3ccc(C(F)(F)F)cc3)nc2c1`, in data set [10], the pIC50 was 8.35. Moreover, the Stability entry in data set [5] and in [6] was “Stable” throughout.
On to `CS(=O)(=O)Nc1ccccc1-c1ccc2[nH]c(/C=C/c3ccc(OCC(F)(F)C(F)(F)F)cc3)nc2c1`, for which the inhibition in [4] came out at 63%.
Take `CC(C)(O)c1ccccc1-c1ccc2[nH]c(/C=C/c3ccc(S(=O)(=O)C(F)(F)F)cc3)nc2c1`: in data set [10], the pIC50 is 7.72. In data set [11], the outcome was inactive.
Consider `NS(=O)(=O)c1ccccc1-c1ccc2[nH]c(C#Cc3ccc(C(F)(F)F)cc3)nc2c1`, for which the negative-log IC50 (pIC50) in data set [10] was 7.70.
`CC(C)(C)c1ccc(/C=C/c2nc3cc(-c4cccc(C(N)=O)c4)ccc3[nH]2)cc1`: in [4], the inhibition came to 12%.
Same read-out and setting: then `CS(=O)(=O)Nc1ccccc1-c1ccc2[nH]c(/C=C/c3ccccc3C(F)(F)F)nc2c1`, with 44%.
Turning to `CC(C)c1ccc(/C=C/c2nc3cc(-c4ccccc4NS(C)(=O)=O)ccc3[nH]2)cc1`, the negative-log IC50 (pIC50) in data set [10] was 8.04.
Regarding `CS(=O)(=O)Nc1ccccc1-c1ccc2[nH]c(/C=C/c3cccc(C(F)(F)F)c3)nc2c1`, in data set [4], the inhibition is 48%.
For `CC(=O)c1ccccc1-c1ccc2[nH]c(/C=C/c3ccc(C(C)(C)C)cc3)nc2c1`, the pIC50 in data set [10] is 7.60. For the same molecule, the results for the remaining at 10 min in [7] and in data set [8] were 43% and 12%, respectively.
For the molecule `CC(C)(O)c1ccccc1-c1ccc2[nH]c(/C=C/c3ccc(OC(F)(F)F)cc3)nc2c1`, the negative logarithm of the IC50 (pIC50) in data set [10] was 8.23. In addition, the Stability result in data set [5] and in data set [6] was “Stable” each time. The outcome in data set [11] was inactive.
Consider `CC(C)(C)c1ccc(/C=C/c2nc3cc(-c4ccccc4C(N)=O)ccc3[nH]2)cc1`, for which the pIC50 in data set [10] was 7.40.
As to `CC(C)(O)c1ccccc1-c1ccc2[nH]c(C#Cc3ccccc3)nc2c1`, the negative logarithm of the IC50 (pIC50) in data set [10] was 8.55. Also, the Stability entry in data set [5] and in data set [6] was “Stable” in each case. In data set [13], this molecule returned a bioavailability of 13%. Further, the Activity in [18] is on record as 71%; in data set [19], 41%.
For `CC(C)(O)c1ccccc1-c1ccc2[nH]c(/C=C/c3cccc(C(F)(F)F)c3)nc2c1`, the pIC50 in data set [10] is 8.31. Moreover, the Activity in data set [17] is reported as 58%.
Regarding `CC(C)(C)c1ccc(Cc2nc3cc(-c4ccccc4O)ccc3[nH]2)cc1`, the inhibition in data set [4] is 6%.
As to `CC(C)(O)c1ccccc1-c1ccc2[nH]c(CCc3ccc(C(F)(F)F)cc3)nc2c1`, the pIC50 in [10] is 8.55. For the same molecule, the values for the remaining at 10 min in data set [7] and in [8] were 5% and 45%, respectively.
For the molecule `Cc1ccc(-c2cc(C(F)(F)F)nn2-c2ccc(S(N)(=O)=O)cc2)cc1`, in data set [20], the result was Active.

For the origin of these results see ChEMBL document CHEMBL3425511 (J Med Chem, 2015).
